How the values were obtained:
Assay type in all cases: cell-based
[1] = system: Raji; experiment: Inhibition of 12-O-tetradecanoylphorbol-13-acetate-induced EBV-early antigen activation in human Raji cells assessed as early antigen induction at 10 molar ratio after 48 hrs by conventional indirect immunofluorescence technique relative to TPA; set-up: scale not given: the % may be the effect or the level left; details: human gammaherpesvirus 4
Summary of the method: (§1)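 Raji cells (1 × 10^6 cells/mL, RPMI-1640 with 10% FBS) were induced with 4 mM n-butyric acid plus […] TPA (20 ng/mL in DMSO). Test compound (32, 16, 3.2, 0.32 nmol in 1 mL) was present for 48 h at 37 °C. EA-positive cells were stained with NPC patient sera and detected by indirect immunofluorescence, at least 500 cells per assay, three repeats. Results are given as percent of butyrate+TPA control.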

[2] = system: Raji; experiment: Inhibition of 12-O-tetradecanoylphorbol-13-acetate-induced EBV-early antigen activation in human Raji cells assessed as early antigen induction at 1000 molar ratio after 48 hrs by conventional indirect immunofluorescence technique relative to TPA; set-up: scale not given: the % may be the effect or the level left; details: human gammaherpesvirus 4; summary of the method: as §1
[3] = system: Raji; experiment: Inhibition of 12-O-tetradecanoylphorbol-13-acetate-induced EBV-early antigen activation in human Raji cells assessed as early antigen induction at 500 molar ratio after 48 hrs by conventional indirect immunofluorescence technique relative to TPA; set-up: scale not given: the % may be the effect or the level left; details: human gammaherpesvirus 4; summary of the method: as §1
[4] = system: Raji; experiment: Inhibition of 12-O-tetradecanoylphorbol-13-acetate-induced EBV-early antigen activation in human Raji cells assessed as early antigen induction at 100 molar ratio after 48 hrs by conventional indirect immunofluorescence technique relative to TPA; set-up: scale not given: the % may be the effect or the level left; details: human gammaherpesvirus 4; summary of the method: as §1
[5] = Cytotoxicity against human Raji cells assessed as cell viability at 1000 molar ratio after 48 hrs by trypan blue staining method; details: read-out: Activity
Summary of the method: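 Raji cells (EBV genome-carrying, nonproducer) at 1 × 10^6 cells/mL in RPMI-1640 with 10% FBS were exposed to 4 mM n-butyric acid, […] TPA and test compound at 37 °C in a CO2 incubator. Viability was scored by Trypan Blue staining and given as percent viable Raji cells.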

SMILES | Activity [1] | Activity [2] | Activity [3] | Activity [4] | viability at 48 h, 1000 molar ratio [5]
CC1=C(/C=C/C(C)=C/C=C/C(C)=C/C=C/C=C(C)/C=C/C=C(C)/C=C/C2=C(C)CCCC2(C)C)C(C)(C)CCC1 | 100% | 8.6% | – | – | –
C[C@@H](CC[C@H](O)C(C)(C)O)[C@@H]1CC[C@]2(C)[C@H]3CC[C@@]4(C(C)(C)O)OCCC[C@H]4[C@]3(C)CC[C@@]12C [(24S)-24,25-DIHYDROXYSUNPOLLENOL] | 94.2% | 0% | 25.3% | 73.3% | 70%
C[C@@H](CC[C@H]1OC1(C)C)[C@@H]1CC[C@]2(C)[C@H]3CC[C@@]4(C(C)(C)O)OCCC[C@H]4[C@]3(C)CC[C@@]12C [(24R)-24,25-EPOXYSUNPOLLENOL] | 91.8% | 0% | 26.3% | 72.6% | 60%
C[C@@H](C/C=C/C(C)(C)O)[C@@H]1CC[C@]2(C)[C@H]3CC[C@@]4(C(C)(C)O)OCCC[C@H]4[C@]3(C)CC[C@@]12C [(23E)-23-DEHYDRO-25-HYDROXYSUNPOLLENOL] | 90% | 0% | 22% | 70.6% | 70%
C[C@@H](CC[C@@H]1OC1(C)C)[C@@H]1CC[C@]2(C)[C@H]3CC[C@@]4(C(C)(C)O)OCCC[C@H]4[C@]3(C)CC[C@@]12C | 97.4% | 0% | 27.3% | 75.9% | 70%
CC(C)=CCC[C@H](C)[C@@H]1CC[C@]2(C)[C@H]3CC[C@@]4(C(C)(C)O)OCCC[C@H]4[C@]3(C)CC[C@@]12C [SUNPOLLENOL] | 96.8% | 3.1% | 30.5% | 74.3% | 70%
C[C@@H](CC[C@@H](O)C(C)(C)O)[C@@H]1CC[C@]2(C)[C@H]3CC[C@@]4(C(C)(C)O)OCCC[C@H]4[C@]3(C)CC[C@@]12C | 92.5% | 0% | 24.4% | 72.4% | 70%

Source: ChEMBL document CHEMBL1147249, “Sunpollenol and five other rearranged 3,4-seco-tirucallane-type triterpenoids from sunflower pollen and their inhibitory effects on Epstein-Barr virus activation” (J Nat Prod, 2003)
